This note sets out measurements from ChEMBL document CHEMBL4842330, “New nimesulide derivatives with amide/sulfonamide moieties: Selective COX-2 inhibition and antitumor effects” (Eur J Med Chem, 2021).

The source made the active and inactive calls. The rule behind the calls is not given here.

Data set [1] deals with COX-1 (Prostaglandin G/H synthase 1) (Homo sapiens, UniProt P23219). Kind of data set: Inhibition of human recombinant COX-1 at 10 uM using arachidonic acid as substrate preincubated for 10 mins followed by substrate addition relative to control. The note with it: recombinant COX-1, probe arachidonic acid.
The subject of data set [2] is THP-1. Kind of data set: Antiinflammatory activity in LPS-stimulated human THP-1 cells assessed as suppression of PGE2 release at 50 uM incubated for 24 hrs by ELISA relative to control. It is filed as functional. The gist of the method: (§1)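 THP-1 monocytes were differentiated with PMA (10 ng/mL, 24 h) and rested 24 h PMA-free. They were then given compound alongside 1 µg/mL LPS for 24 h. PGE₂ in supernatants was measured by ELISA and normalised to the BCA total protein of viable cells. Final DMSO ≤1.0%; at least three independent biological replicates.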

The subject of data set [3] is THP-1. The experiment in a line: Antiinflammatory activity in LPS-stimulated human THP-1 cells assessed as suppression of PGE2 release at 100 uM incubated for 24 hrs by ELISA relative to control. In kind it is functional. The gist of the method:
as §1
(In general: In an ELISA, binding on a coated surface is turned into a signal by an enzyme label.)

Data set [4] deals with THP-1. The experiment in a line: Antiinflammatory activity in LPS-stimulated human THP-1 cells assessed as suppression of COX-2 mRNA expression at 50 uM incubated for 24 hrs by ELISA relative to control. In kind it is functional. The conditions noted are these: in the assay text read “by qPCR” for “by ELISA”. The gist of the method: (§2)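 THP-1 monocytes plated at 1 × 10⁶ cells/mL, differentiated with 10 ng/mL PMA for 24 h, then rested 24 h in PMA-free medium. Cells were treated with compound and LPS stimulation. COX mRNA was quantified by qPCR with TaqMan probes against β-actin as housekeeping gene. Compound stocks in DMSO, final DMSO ≤1.0%.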

Data set [5] deals with THP-1. The experiment in a line: Antiinflammatory activity in LPS-stimulated human THP-1 cells assessed as suppression of COX-2 mRNA expression at 100 uM incubated for 24 hrs by ELISA relative to control. It is filed as functional. The conditions noted are these: in the assay text read “by qPCR” for “by ELISA”. Put shortly: as §2
Data set [6] concerns RAW264.7. Kind of data set: Inhibition of LPS-induced NO release in mouse RAW264.7 cells at 20 uM when treated with compound and LPS simultaneously measured after 24 hrs by Griess reagent based assay relative to control. In kind it is functional. The gist of the method: (§3)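 RAW264.7 cells were plated at 4 × 10⁵ cells/mL in phenol-free medium and left 24 h. They then received compound together with LPS (1 µg/mL) for 24 h. Nitrite in supernatants was measured by the Griess reaction and normalised to BCA total protein of viable cells. 1400W at 20 µM served as positive control.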

The nature of data set [7]: Inhibition of LPS-induced iNOS mRNA expression in mouse RAW264.7 cells assessed as downregulation of iNOS mRNA expression at 20 uM by RT-qPCR analysis relative to control. In kind it is functional. Put shortly:
(§4)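 RAW264.7 cells were kept in high-glucose DMEM with 10% FBS. They were treated with compound alongside LPS stimulation. iNOS, TNF-α and IL-1β mRNA were quantified by qPCR using TaqMan probes, with β-actin as housekeeping gene, and expressed relative to LPS control. Final DMSO ≤1.0%.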
In general terms: In qPCR the cycle at which signal appears reflects the starting amount.

For data set [8], the system named is RAW264.7. Kind of data set: Inhibition of LPS-induced iNOS mRNA expression in mouse RAW264.7 cells assessed as downregulation of iNOS mRNA expression at 50 uM by RT-qPCR analysis relative to control. In kind it is functional, cell-based. The gist of the method:
as §4

A short description of data set [9]: Inhibition of LPS-induced IL-1 beta mRNA expression in mouse RAW264.7 cells at 20 uM by RT-qPCR analysis relative to control. In kind it is functional. Put shortly:
as §4

Data set [10] is described as follows: Inhibition of LPS-induced IL-1 beta mRNA expression in mouse RAW264.7 cells at 50 uM by RT-qPCR analysis relative to control. It is filed as functional. The gist of the method: as §4
The nature of data set [11]: Inhibition of LPS-induced TNF alpha mRNA expression in mouse RAW264.7 cells at 20 uM by RT-qPCR analysis relative to control. In kind it is functional. Put shortly:
as §4

Data set [12] is described as follows: Inhibition of LPS-induced TNF alpha mRNA expression in mouse RAW264.7 cells at 50 uM by RT-qPCR analysis relative to control. It is filed as functional. The gist of the method:
as §4

Data set [13] has as its system MCF7. Kind of data set: Cytotoxicity against human MCF7 cells assessed as cell viability at 100 uM after 48 hrs by MTT assay relative to control. In kind it is functional. The note with it: read-out: Activity. The gist of the method: (§5)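 Cells in exponential growth were seeded at 5 × 10⁴ cells/mL, held 24 h at 37 °C, then exposed to compound for 48 h. MTT was added to 1 mg/mL final for 2 h. Formazan was dissolved in DMSO and read at 570 nm, with 620 nm background subtraction. Final DMSO ≤1.0%; viability reported as percentage of control.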
For orientation: Formazan colour is commonly taken as a measure of viable cells.

Data set [14] has as its system PC-3. The experiment in a line: Cytotoxicity against human PC-3 cells assessed as cell viability at 100 uM after 48 hrs by MTT assay relative to control. It is filed as functional. The conditions noted are these: read-out: Activity. The gist of the method: as §5
The subject of data set [15] is HT-29. The experiment in a line: Cytotoxicity against human HT-29 cells assessed as cell viability at 100 uM after 48 hrs by MTT assay relative to control. In kind it is functional. The conditions noted are these: read-out: Activity. The gist of the method:
as §5

The test system of data set [16] is RAW264.7. The experiment in a line: Inhibition of LPS-induced NO release in mouse RAW264.7 cells at 50 uM when treated with compound and LPS simultaneously measured after 24 hrs by Griess reagent based assay relative to control. In kind it is functional. The gist of the method:
as §3

Data set [17] addresses T1, Prostaglandin G/H synthase 2 (Homo sapiens) (UniProt P35354).
T1 sequence (whole entry): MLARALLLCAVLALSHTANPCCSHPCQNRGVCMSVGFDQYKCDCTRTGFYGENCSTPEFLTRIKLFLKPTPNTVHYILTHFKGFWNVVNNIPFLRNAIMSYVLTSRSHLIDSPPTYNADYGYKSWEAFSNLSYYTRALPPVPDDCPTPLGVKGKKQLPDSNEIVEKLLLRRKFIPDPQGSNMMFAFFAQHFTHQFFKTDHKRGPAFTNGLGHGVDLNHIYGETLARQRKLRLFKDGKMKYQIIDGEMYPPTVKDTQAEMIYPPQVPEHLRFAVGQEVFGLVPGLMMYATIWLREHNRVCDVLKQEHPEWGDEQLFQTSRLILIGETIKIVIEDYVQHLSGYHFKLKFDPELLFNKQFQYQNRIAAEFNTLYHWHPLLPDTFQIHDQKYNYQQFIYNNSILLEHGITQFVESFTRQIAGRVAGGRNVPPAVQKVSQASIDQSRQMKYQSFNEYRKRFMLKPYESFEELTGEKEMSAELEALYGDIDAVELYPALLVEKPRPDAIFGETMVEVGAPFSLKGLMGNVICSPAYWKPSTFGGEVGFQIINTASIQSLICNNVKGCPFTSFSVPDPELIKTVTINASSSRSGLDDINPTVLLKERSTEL
The experiment in a line: Inhibition of human recombinant COX-2 at 1 uM using arachidonic acid as substrate preincubated for 10 mins followed by substrate addition relative to control.

Sequence of COX-1 (Prostaglandin G/H synthase 1) (P23219 whole entry): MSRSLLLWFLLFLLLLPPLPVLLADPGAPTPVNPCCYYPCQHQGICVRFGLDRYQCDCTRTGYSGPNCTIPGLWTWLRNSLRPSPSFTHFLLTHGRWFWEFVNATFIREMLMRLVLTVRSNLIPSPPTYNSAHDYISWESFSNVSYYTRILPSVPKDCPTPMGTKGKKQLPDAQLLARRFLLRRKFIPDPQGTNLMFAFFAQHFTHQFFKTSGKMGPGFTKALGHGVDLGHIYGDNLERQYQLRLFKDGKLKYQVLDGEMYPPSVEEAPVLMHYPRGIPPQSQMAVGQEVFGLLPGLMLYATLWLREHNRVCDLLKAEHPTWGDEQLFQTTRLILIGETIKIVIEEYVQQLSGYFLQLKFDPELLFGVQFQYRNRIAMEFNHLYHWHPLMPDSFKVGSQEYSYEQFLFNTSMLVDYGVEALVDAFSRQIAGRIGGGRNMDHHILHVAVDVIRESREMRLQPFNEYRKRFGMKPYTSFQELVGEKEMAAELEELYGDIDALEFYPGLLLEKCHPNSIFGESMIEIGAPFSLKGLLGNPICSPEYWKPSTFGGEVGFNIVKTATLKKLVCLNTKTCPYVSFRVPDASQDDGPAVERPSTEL

Take `CC(C)Oc1cc(NC(=O)c2ccc(F)cc2)ccc1NS(C)(=O)=O`: the inhibition at 10 µM in data set [1] amounted to 27.2%. Besides, the Activity came to 67% in data set [2], 68% in data set [3], 53% in data set [4] and 61% in data set [5]. The inhibition at 20 µM in data set [6] came to 43%; in [7] it was 40%; in [9], 45%; in [11], 44%. The inhibition result in data set [8] is “Active”. Moreover, the results for the inhibition at 50 µM in [10], in data set [12] and in [16] were 51%, 57% and 46.4%, respectively. The viability at 100 µM in [13] is 110%; in data set [14], 79.4%; in data set [15] it was 49.6%. In addition, the inhibition in data set [17] worked out at 72.8%.

The term inhibition denotes the relative decrease from the control value, in per cent.
